Active and inactive are the calls of the source. The rule behind the calls is not given here.
Tests used:
[1] = tested on: DU-145; assay: Mitotoic arrest in human DU145 cells assessed as complete loss of coordination in mitotic spindle assembly at 25 nM after 24 hrs by FITC and propidium iodide staining-based confocal laser microscopic analysis; format: functional, cell-based
Procedure, shortened: (§1)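 DU145 cells grown on glass coverslips, exposed to 0.025 μM for 24 h, fixed in 4% paraformaldehyde, permeabilized in PBS with 10% FBS/0.1% Triton X-100, stained with FITC-conjugated anti-α-tubulin (DM1A, 1 h, 37 °C) and propidium iodide (1 μg/mL, 5 min), then imaged by confocal microscopy (60× objective, XYZ-sectioning); DMSO-treated cells as vehicle.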

[2] = tested on: Mus musculus; assay: Elimination half life in ICR mouse at 5 mg/kg, iv by LC-MS/MS analysis; format: ADME, organism-based; parameters: dose 5 mg/kg, route intravenous; settings: in vivo
Procedure, shortened: (§2)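 Male ICR mice, 6–8 weeks old, N=3 per group. Single 5 mg/kg dose in NMP:PEG300:water (1:4:5 v/v), given as IV bolus or oral gavage. Serial arterial blood was drawn through a carotid cannula at 2–360 min. Plasma was protein-precipitated with acetonitrile containing internal standard and assayed by LC/MS/MS. Parameters were derived by noncompartmental analysis.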

[3] = tested on: DU-145; assay: Mitotoic arrest in human DU145 cells assessed as complete depolymerization of microtubule cytoskeleton at 25 nM after 24 hrs by FITC and propidium iodide staining-based confocal laser microscopic analysis; format: functional, cell-based; procedure, shortened: as §1
[4] = tested on: BT-20; assay: Antitumor activity against human BT20 cells xenografted in NCR-nu/nu mouse assessed as reduction in tumor volume at 20 mg/kg, ip treated 3 times a week for 2 weeks measured on alternate days for 14 days; format: functional, organism-based; parameters: dose 20 mg/kg
Procedure, shortened: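 Female athymic NCr-nu/nu mice were implanted subcutaneously in the hind leg with 0.5–1.0×10⁷ BT20 cells. Mice were paired once tumours reached about 100–150 mm³ (vehicle N=7, treated N=8). Dosing was 20 mg/kg IP in DMSO (0.1 mL), 3×/week for 2 weeks. Calipers measured two dimensions; volume = L×S²×π/6. Body weight was recorded at each measurement.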

[5] = tested on: Mus musculus; assay: Volume of distribution at steady state in ICR mouse at 5 mg/kg, iv by LC-MS/MS analysis; format: ADME, organism-based; parameters: dose 5 mg/kg, route intravenous; settings: in vivo
Procedure, shortened: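 Male ICR mice, 6–8 weeks old (N=3 per group), with a carotid artery cannula implanted one day before dosing. Dosed at 5 mg/kg in NMP:PEG300:water (1:4:5) as an IV bolus or by oral gavage. Blood drawn at 2–360 min; plasma protein-precipitated with acetonitrile containing internal standard, assayed by LC/MS/MS; noncompartmental analysis.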

[6] = tested on: DU-145; assay: Cytotoxicity against human DU145 cells after 96 hrs by trypan blue exclusion assay; format: functional, cell-based
Procedure, shortened: (§3)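 Cells were grown in DMEM or RPMI with 10% FBS and plated at 2.5×10⁴ cells/well in 12-well dishes. Compounds were added 24 h later at various concentrations. After 96 h, viable cells were counted by trypan blue exclusion from duplicate wells. Results are the mean of two independent experiments.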

[7] = tested on: Mus musculus; assay: Clearance in ICR mouse at 5 mg/kg, iv by LC-MS/MS analysis; format: ADME, organism-based; parameters: dose 5 mg/kg, route intravenous; settings: in vivo; procedure, shortened: as §2
[8] = Cytotoxicity against human H80 cells after 96 hrs by trypan blue exclusion assay; format: functional; settings: H80, 96 h; procedure, shortened: as §3

In the case of `COc1cc(OC)c(/C=C/S(=O)(=O)Nc2ccc(OC)c(N)c2)c(OC)c1`, the Activity [1] is reported as “Active”, the “beta t1/2” value [2] is reported as 1.7 h and the Activity [3] is reported as “Active”. For the same molecule, the Activity [4] was “Active”, the Vdss [5] was 2.13 L/kg and the Activity [6] was “Dose-dependent effect”. The IC50 ([6]; DU-145, 96 h) was 5 nM, the CL [7] was 41.3 mL/min/kg and the GI50 [8] was 4 nM.

Reference: ChEMBL document CHEMBL2396655, “Design, synthesis, and biological evaluation of (E)-N-aryl-2-arylethenesulfonamide analogues as potent and orally bioavailable microtubule-targeted anticancer agents” (J Med Chem, 2013)
